# Measured values pooled from the literature.
# Compare with care: the assays were run in different laboratories.
SMILES,target or system,test,system,setting,measurement,result
COC(=O)c1cc(-c2cccc(NC(=O)Nc3ccc(Cl)cc3Cl)c2)on1,Mycobacterium tuberculosis,microbial growth,ATCC27294 H37RV,7 days,MIC,0.5 µg/mL
CCOC(=O)C1=C(N)N(c2ccc(C(=O)OCC)cc2)C(O)=C(C#N)C12C(=O)Nc1ccccc12 (centres unmarked),HepG2,"cell growth or viability, MTT",,"3.125 µM, 24 h",viability,74.5%
CN1CC[C@]23c4c5ccc(O)c4O[C@H]2[C@@H](O)C=C[C@H]3[C@H]1C5,,thermal pain,rat,intraperitoneal,ED50,7.63 mg/kg
Nc1ncnc2c([C@@H]3N[C@H](CO)[C@@H](O)[C@H]3O)c[nH]c12,human respiratory syncytial virus,"viral replication, inhibitor",MA104,88.8 µM,inhibition,94.2%
O=C(NCc1ccc(Cl)c(Cl)c1)c1nc(Cl)c2cccnc2c1O,Human betaherpesvirus 5,"viral replication, inhibitor",HFF,,EC50,9700 nM
Cc1c(C(=O)O)sc2[nH]c(=O)n(O)c(=O)c12,Human betaherpesvirus 5,"viral replication, inhibitor",,"10 µM, 7 days",inhibition,11%
CCCCCCC#Cc1cncc(-c2nnc(SCc3ccc(Cl)cc3)n2C)c1,Mycobacterium tuberculosis,microbial growth,,,IC50,850 nM
CCN1CCc2c(sc3[nH]c(=O)n(O)c(=O)c23)C1,Human betaherpesvirus 5,"viral replication, inhibitor",,"10 µM, 7 days",inhibition,-4.8%
Nc1nc(O)c2ncn(COC(CO)CO)c2n1,Human betaherpesvirus 5,"viral replication, inhibitor",HFF,,EC50,1600 nM
CCCCCCC#Cc1cncc(-c2nnc(SCc3ccc(Cl)cc3)n2C2CC2)c1,Mycobacterium tuberculosis,microbial growth,ERDMAN,,IC90,7500 nM
Cc1csc2c(=O)n(O)c(=O)[nH]c12,Human betaherpesvirus 5,"viral replication, inhibitor",,"10 µM, 7 days",inhibition,33%
COc1ccc2c3c1O[C@H]1C(=O)CC[C@@]4(O)[C@@H](C2)N(C)CC[C@]314,,thermal pain,rat,intraperitoneal,ED50,2.67 mg/kg
O=c1[nH]c2scc(-c3ccccc3)c2c(=O)n1O,Human betaherpesvirus 5,"viral replication, inhibitor",,"10 µM, 7 days",inhibition,-3.4%
NNC(=O)c1ccncc1,Mycobacterium tuberculosis,microbial growth,,,IC50,120 nM
